From PubChem
This is a sample that favours compounds with a hit; in the whole collection about 5.8% have one here.
NCF1 inh – p47phox (human) inhibition; p47phox/p22phox peptide binding, fluorescence polarization, 2 h; inhibition, % at 24.7 µM; 220,000 tested, 0.53% active; AID 1274;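 active = inhibition above about 30%, limit read from the data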;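 also: 0% = p47phox with labelled peptide and 100% = labelled peptide alone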
ROMK mod – human ROMK K+ channel modulation, primary screen | Tet-inducible ROMK, thallium flux fluorescence; actives lie on both sides | B-score at 10 µM | 130,000 tested, 2% active;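 active = signal ratio slope over the read window, or its plate-corrected B-score, at least 3 SD from the plate mean, either direction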;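 also: B-score of the F/F0 ratio slope over 7 to 12 s after thallium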
Target sequence (P48048 whole entry, looked up): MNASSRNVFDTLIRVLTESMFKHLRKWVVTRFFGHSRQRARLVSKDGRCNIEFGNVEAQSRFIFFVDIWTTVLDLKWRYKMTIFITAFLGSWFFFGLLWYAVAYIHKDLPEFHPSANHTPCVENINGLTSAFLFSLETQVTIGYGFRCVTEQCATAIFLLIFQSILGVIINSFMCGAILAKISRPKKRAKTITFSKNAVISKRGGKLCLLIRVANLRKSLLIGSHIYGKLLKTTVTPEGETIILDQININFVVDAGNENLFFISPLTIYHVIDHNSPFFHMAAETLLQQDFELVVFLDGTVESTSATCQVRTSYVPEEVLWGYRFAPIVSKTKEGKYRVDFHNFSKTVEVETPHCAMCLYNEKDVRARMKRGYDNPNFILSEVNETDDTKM
14-3-3 Bad inh – disrupts binding of bovine 14-3-3 zeta to phospho-Bad peptide | P63103 | TR-FRET 14-3-3zeta/Dy647-pBad peptide displacement, 1 h | inhibition, % at 21.7 µM | 220,000 tested, 0.71% active;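 active = inhibition above about 70%, limit read from the data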;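 also: 0% = full 14-3-3 plus peptide FRET controls and 100% = background without 14-3-3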
WT yeast gro inh – growth inhibition of WT yeast, mitochondrial fusion screen; mitochondrial fusion phenotypic screen, WT strain; inhibition, % at 10 µM; 190,000 tested, 2.1% active; in the data active = inhibition above about 58%; tested in S. cerevisiae
RBBP9 inhibitor – blocks human serine hydrolase RBBP9. AID 1515. O75884. recombinant RBBP9, FP-Rh probe fluorescence polarization. inhibition, % at 7.94 µM. 220,000 tested, 0.2% active;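 active = inhibition above the campaign mean of all tested compounds plus 3 SD, cut at about 14% in these data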;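 also: plate controls were DMSO wells with RBBP9 for no effect and wells lacking RBBP9 protein for full effect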
Target sequence (O75884 whole entry, looked up): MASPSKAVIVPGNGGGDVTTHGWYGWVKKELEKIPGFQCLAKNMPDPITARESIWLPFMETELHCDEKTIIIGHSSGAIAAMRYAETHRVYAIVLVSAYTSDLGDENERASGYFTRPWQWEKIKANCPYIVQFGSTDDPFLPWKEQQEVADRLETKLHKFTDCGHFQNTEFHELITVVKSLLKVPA
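Test system – recombinant human RBBP9 · Input – RBBP9 2.5 µM in dispensing solution, pre-mixing · Medium – Tris buffer pH 8.0, NaCl, Pluronic · Schedule – preincubation 30 min plus labeling 45 min at 25 °C · Measured by – fluorescence polarization · Measure – % inhibition · Controls – DMSO and no-protein wells · Replicates – one well per compound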
KCC2 mod – modulators of human KCC2 chloride dependent transport; Q9H2X9; KCC2 cells, thallium flux FluoZin-2 fluorescence; B-score of Tl+ flux slope (higher = more flux/activation; lower = inhibition) at 10 µM; 190,000 tested, 2.2% active; AID 1456;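 active = thallium flux slope and its plate-corrected score both differing from the plate sample mean at a set confidence after two filtering rounds, in either direction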;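 also: slope of fluorescence scaled to starting intensity during 10 to 20 s after thallium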
* hit, by the source's call; · = no result given; [ ] = another dose, or the depositor's remark.

SMILES	NCF1 inh	ROMK mod	14-3-3 Bad inh	WT yeast gro inh	RBBP9 inhibitor	KCC2 mod
COc1ccc(Nc2nnc(C)c(=O)[nH]2)c(OC)c1	-8	-1	1	·	-6	0.099
CCOC(=O)C1=C(C)N=C2SC=C(C)N2C1c1ccc(OC)cc1 (centres undefined)	12	0.4	-1	-9	-8	0.21
COc1ccc(/C=N/Nc2nc(-c3cccnc3)nc3ccccc23)c(OC)c1	-26	-0.29	70*	·	-12	0.015
Cc1nc2ccc(C(=O)NCc3ccc4c(c3)OCO4)cc2s1	1	·	4	64*	-7	-0.046
C/C(CC(=O)NC1CCCC1)=N\NC(=O)C1CCCCC1	8	-0.57	97*	-10	-2	0.66
CC(C)(C)C(=O)N1CCC(O)(CS(=O)(=O)Cc2ccccc2)CC1	-5	-0.51	-9	0	-15	-1.2
CC(=O)c1ccc(OC(C)C)c(Cc2c(O)nc(N)[nH]c2=O)c1	-16	-0.3	-21	-16	-7	0.042
Cc1cc(C)cc(OCC(=O)Nc2ccc(N3CCCC3)cc2)c1	29	·	100*[fluorescence artefact?]	15	-2	0.36
c1ccc(Cn2c(SCc3cn4cccnc4n3)nnc2-c2ccco2)cc1	·	-0.44	·	76*	-6	·
CC(C(=O)O)n1nc2ccccc2n1 (centres undefined)	20	-0.15	71*	9	-9	·
Cc1csc(NC(=O)c2cccn2C)n1	-5	·	0	85*	-5	0.24
Cc1ccc(S(=O)(=O)NN/C(=N/S(=O)(=O)c2ccccc2)c2ccccc2)cc1	-7	1	-3	-3	3	-0.23
Cc1cc(F)ccc1N1CCC(N2CCN(C(C)C)C(CCO)C2)CC1 (centres undefined)	·	0.99	3	8	13	1.2
Cc1nnc(SCc2ccc(Cl)c(Cl)c2)s1	-4	0.00054	-11	5	2	·
O=C(Nc1ccccc1)c1ccc(Br)o1	-5	-0.05	10	13	-8	0.095
CC(=O)Nc1ccc(S(=O)(=O)N2CCSC2c2ccc(Cl)cc2)cc1 (centres undefined)	-22	·	-4	78*	-14	·
Cc1ccc(C2CN(C)C3(C(=O)Nc4ccccc43)C23COc2ccccc2C3=O)cc1 (centres undefined)	-2	·	8	73*	-6	-0.51
Cc1ccc(-c2nn(CC(=O)NCc3cc(-c4nn(C)c(=O)c5ccccc45)ccc3C)c(=O)c3ccccc23)cc1	59*	-0.95	72*	6	1	-0.7
CCC(=O)Nc1ccc2c(c1)nc1n2CCN(C2CCCCC2)C1	5	0.73	-16	-12	11	0.4
Nc1nc2ccccc2n1/N=C/c1cccnc1	-9	2.2*	6	-6	-2	-0.0023
CC(NC(=O)c1ccc(F)cc1)c1ccccc1 (centres undefined)	-4	·	-1	2	1	-0.74
N#C/C(=N\Nc1cccc(C(F)(F)F)c1)C(=O)c1csc(-c2cccnc2)n1	-11	-3.8*	5	·	-8	-6.1*
COc1ccc(C2=NN(S(C)(=O)=O)C(c3cccs3)C2)cc1 (centres undefined)	-151	-1.2	-1	-15	-4	-0.87
Cn1nc(C(F)(F)F)c2cc(NC(=O)OCc3ccc(F)cc3)sc21	-23	·	-1	79*	-11	-3.2
O=C(NNS(=O)(=O)c1ccccc1[N+](=O)[O-])c1ccccc1[N+](=O)[O-]	3	1.6	-16	2	0	·
SMILES	NCF1 inh	ROMK mod	14-3-3 Bad inh	WT yeast gro inh	RBBP9 inhibitor	KCC2 mod
COc1ccc(N)c2c1C(=O)c1ccccc1C2=O	-62	0.051	-44	72	-7	-1.6
CC(=O)N1N=C(c2cccc([N+](=O)[O-])c2)OC1(C)CC(=O)Nc1ccccc1 (centres undefined)	-11	-0.18	81*[fluorescence artefact?]	0	-2	0.24
Cc1ccc(CN(Cc2ccccc2)C(=S)NCC(=O)NCc2cccnc2)o1	-3	-0.022	-10	-9	4	0.13
COc1ccccc1N1CCN(C(=O)C2CC=CCC2C(=O)O)CC1 (centres undefined)	3	·	·	1	-8	-3.6*
COc1ccc(CN2CCN(S(=O)(=O)c3ccc(F)cc3)CC2)c(OC)c1OC	1	0.4	77*	5	4	0.077
CCC(C)c1ccc(NC(=S)Nc2ccc(OC)cc2)cc1 (centres undefined)	-6	·	2	72*	-8	-0.72
CSc1cccc(NC(=S)N(CCCN2CCCC2)Cc2cccn2Cc2ccc(Cl)cc2)c1	32*	-1	36	74*	2	0.88
Cc1cccc(C(=O)Nc2sc3c(c2C(=O)O)CCC3)c1	-9	·	-2	·	10	-1.4
C(=N\Nc1ccccc1)/c1ccc(N2CCOCC2)cc1	-4	0.01	88*[fluorescence artefact?]	-18	-14	0.15
Cc1cccc(CCNC(=O)C2CCN(S(=O)(=O)c3ccccc3)CC2)c1	0	-0.34	-13	9	4	-0.54
O=C(CN1CCN(c2ccc(O)cc2)CC1)Nc1ccc(SC(F)F)cc1	0	-0.05	-11	-3	-4	0.034
CCN1/C(=C/c2sc(-c3ccccc3C)c[n+]2C)Sc2ccccc21	0	-0.36	-4	77*	-8	-1.3
O=C(Nc1sc2c(c1C(=O)c1ccc(Cl)cc1)CCCC2)c1cccnc1	-13	·	71*	47	-14	·
CCOCCCNC(=O)C(NC(=O)Cc1c[nH]c2ccccc12)c1ccccc1 (centres undefined)	-4	-0.16	-3	11	-4	0.13
COc1cc(CNCc2ccccn2)ccc1OCc1cccc(Cl)c1	6	·	88*	-5	-3	-0.35
CC(=O)Nc1sc2c(c1-c1nc3ccccc3s1)CCN(C(C)C)C2	-14	·	-7	58*	3	0.44
O=C(c1ccc(Cl)cc1[N+](=O)[O-])N(Cc1ccccc1)Cc1ccccc1	-3	0.33	-12	61*	-9	-1.5
CN(C)CCCNC(=O)/C(=C\C=C\c1ccccc1)NC(=O)c1ccc([N+](=O)[O-])cc1	-11	·	-14	·	-7	0.03
COc1cc(-c2[nH]ncc2CN(C)Cc2cc(C)[nH]n2)cc(OC)c1OC	36*	-0.35	-5	-4	-3	0.59
COc1ccc(S(=O)(=O)NC(C)C)cc1C(=O)N1CCOCC1	-11	0.046	-12	-12	1	1.5
CCOC(=O)N1CCC(NC(=O)c2ccc3nc4ccccc4c(=O)n3c2)CC1	39*	·	-8	-7	-10	0.51
COc1ccc(NC(=S)NCCC(c2ccccc2)c2ccccc2)c(OC)c1	-15	·	-2	65*	0	·
CCOc1ccccc1-n1c(CN2CCN(C(=O)c3ccco3)CC2)nc2ccccc2c1=O	2	·	-5	70*	-5	-0.031
CCOc1c(Br)cc(CNc2ccc3c(c2)OCCO3)cc1OC	-19	3.4	1	-4	0	-0.29
Cc1nc2cc(NCc3ccccc3O)ccc2n1Cc1ccccc1	19	-0.022	1	3	3	0.24
CCC(=O)NC(=S)Nc1ccc(NC(=O)COc2ccc(Cl)cc2Cl)cc1	10	·	3	·	-14	0.19
